What was measured:
[1] = Growth inhibition of human HOP92 cells at 10 uM after 48 hrs; assay type: functional; conditions: HOP-92, 48 h, read-out: GI
Method in brief: (§1)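 Single-dose primary screen in the NCI 60 human tumour cell line panel, run at the NCI facility. The panel covers nine subpanels: leukaemia, non-small cell lung, colon, CNS, melanoma, ovarian, renal, prostate and breast. Read-out was percent growth of treated cells, shown as a mean graph and reported as percent growth inhibition.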

HCT-116 = assay: Growth inhibition of human HCT116 cells at 10 uM after 48 hrs; assay type: functional; conditions: HCT-116, 48 h, read-out: GI; method in brief: as §1
[2] = Growth inhibition of human HCC2998 cells at 10 uM after 48 hrs; assay type: functional; conditions: HCC 2998, 48 h, read-out: GI; method in brief: as §1
SW-620 = assay: Growth inhibition of human SW620 cells at 10 uM after 48 hrs; assay type: functional; conditions: SW-620, 48 h, read-out: GI
Method in brief: (§2)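 NCI 60-cell-line disease-oriented human tumor panel, single-dose primary screen at 10 µM. Data given as mean-graph percent growth of treated cells, reported as percent growth inhibition (GI %).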

MDA-MB-435 = assay: Growth inhibition of human MDA-MB-435 cells at 10 uM after 48 hrs; assay type: functional; conditions: MDA-MB-435, 48 h, read-out: GI; method in brief: as §1
MDA-MB-468 = assay: Growth inhibition of human MDA-MB-468 cells at 10 uM after 48 hrs; assay type: functional; conditions: MDA-MB-468, 48 h, read-out: GI; method in brief: as §1
CCRF-CEM = assay: Growth inhibition of human CCRF-CEM cells at 10 uM after 48 hrs; assay type: functional; conditions: read-out: GI; method in brief: as §1
IGROV-1 = assay: Growth inhibition of human IGROV1 cells at 10 uM after 48 hrs; assay type: functional; conditions: IGROV-1, 48 h, read-out: GI; method in brief: as §1
[3] = Growth inhibition of human UACC257 cells at 10 uM after 48 hrs; assay type: functional; conditions: UACC-257, 48 h, read-out: GI; method in brief: as §2
KM12 = assay: Growth inhibition of human KM12 cells at 10 uM after 48 hrs; assay type: functional; conditions: KM12, 48 h, read-out: GI; method in brief: as §1
BT-549 = assay: Growth inhibition of human BT549 cells at 10 uM after 48 hrs; assay type: functional; conditions: BT-549, 48 h, read-out: GI; method in brief: as §1
HT-29 = assay: Growth inhibition of human HT-29 cells at 10 uM after 48 hrs; assay type: functional; conditions: HT-29, 48 h, read-out: GI; method in brief: as §1
CAKI-1 = assay: Growth inhibition of human CAKI-1 cells at 10 uM after 48 hrs; assay type: functional; conditions: CAKI-1, 48 h, read-out: GI; method in brief: as §1
COLO 205 = assay: Growth inhibition of human COLO205 cells at 10 uM after 48 hrs; assay type: functional; conditions: COLO 205, 48 h, read-out: GI; method in brief: as §1
NCI-H460 = assay: Growth inhibition of human NCI-H460 cells at 10 uM after 48 hrs; assay type: functional; conditions: NCI-H460, 48 h, read-out: GI; method in brief: as §1
SK-MEL-2 = assay: Growth inhibition of human SK-MEL-2 cells at 10 uM after 48 hrs; assay type: functional; conditions: SK-MEL-2, 48 h, read-out: GI; method in brief: as §2
OVCAR-8 = assay: Growth inhibition of human OVCAR8 cells at 10 uM after 48 hrs; assay type: functional; conditions: OVCAR-8, 48 h, read-out: GI; method in brief: as §1
786-0 = assay: Growth inhibition of human 786-0 cells at 10 uM after 48 hrs; assay type: functional; conditions: 786-0, 48 h, read-out: GI; method in brief: as §1
NCI-H522 = assay: Growth inhibition of human NCI-H522 cells at 10 uM after 48 hrs; assay type: functional; conditions: NCI-H522, 48 h, read-out: GI; method in brief: as §1
HCT-15 = assay: Growth inhibition of human HCT15 cells at 10 uM after 48 hrs; assay type: functional; conditions: HCT-15, 48 h, read-out: GI; method in brief: as §1
MOLT-4 = assay: Growth inhibition of human MOLT4 cells at 10 uM after 48 hrs; assay type: functional; conditions: MOLT-4, 48 h, read-out: GI; method in brief: as §1
UACC-62 = assay: Growth inhibition of human UACC62 cells at 10 uM after 48 hrs; assay type: functional; conditions: UACC-62, 48 h, read-out: GI; method in brief: as §2
[4] = Cytotoxicity against human melanoma cells at 10 uM after 48 hrs; assay type: functional; conditions: Melanoma cell; for CC50: read-out: LC50 (the source's name); method in brief: as §1
Dihydrofolate reductase = biological target: T1, Dihydrofolate reductase (Bos taurus, UniProt P00376); assay: Inhibition of bovine liver DHFR measured for every 1 min of 10 mins
T1 sequence (P00376 whole entry): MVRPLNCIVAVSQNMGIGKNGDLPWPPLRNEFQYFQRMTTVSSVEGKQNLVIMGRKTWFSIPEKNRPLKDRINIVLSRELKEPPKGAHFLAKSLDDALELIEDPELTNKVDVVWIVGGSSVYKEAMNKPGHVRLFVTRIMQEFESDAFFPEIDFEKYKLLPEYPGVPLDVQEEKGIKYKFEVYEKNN

[5] = Cytotoxicity against human leukemia cells at 10 uM after 48 hrs; assay type: functional; conditions: Leukemia cell
[6] = Cytotoxicity against human breast cancer cells at 10 uM after 48 hrs; assay type: functional; conditions: Cancer cell lines; method in brief: as §1

| SMILES | inhibition of growth at 10 µM [1] [%] | inhibition of growth at 10 µM [2] [%] | inhibition of growth at 10 µM (SW-620) [%] | inhibition of growth at 10 µM (MDA-MB-435) [%] | inhibition of growth at 10 µM (CCRF-CEM) [%] | inhibition of growth at 10 µM (IGROV-1) [%] | inhibition of growth at 10 µM [3] [%] | inhibition of growth at 10 µM (KM12) [%] | inhibition of growth at 10 µM (BT-549) [%] | inhibition of growth at 10 µM (HT-29) [%] | inhibition of growth at 10 µM (CAKI-1) [%] | inhibition of growth at 10 µM (COLO 205) [%] | inhibition of growth at 10 µM (NCI-H460) [%] | inhibition of growth at 10 µM (SK-MEL-2) [%] | inhibition of growth at 10 µM (OVCAR-8) [%] | inhibition of growth at 10 µM (786-0) [%] | inhibition of growth at 10 µM (NCI-H522) [%] | inhibition of growth at 10 µM (HCT-15) [%] | inhibition of growth at 10 µM (MOLT-4) [%] | inhibition of growth at 10 µM (UACC-62) [%] | further results |
| --- | --- | --- | --- | --- | --- | --- | --- | --- | --- | --- | --- | --- | --- | --- | --- | --- | --- | --- | --- | --- | --- |
| Cc1nc2c(c(-c3ccc(Br)cc3)n1)CCC/C2=C\c1ccc(Br)cc1 | < 30 | < 30 | < 30 | < 30 | < 30 | < 30 | < 30 | < 30 | < 30 | < 30 | < 30 | < 30 | < 30 | < 30 | < 30 | < 30 | < 30 | < 30 | < 30 | < 30 | inhibition of growth at 10 µM (HCT-116): 55.8%; inhibition of growth at 10 µM (MDA-MB-468): < 30% |
| COc1ccc(/C=C2\CCCc3c2nc(N)nc3-c2ccc(OC)c(OC)c2)cc1OC | < 30 | < 30 | 59.3 | 69.2 | 84.7 | 42.9 | 53.8 | 67.9 | 63.9 | 75.8 | 44.2 | 54 | 35.4 | 43.2 | 89.4 | < 30 | 83.3 | 64.1 | 46.9 | 47.2 | inhibition of growth at 10 µM (HCT-116): 92.1%; GI50 [4]: 5.5 µM; TGI [4]: 73.4 µM; CC50 [4]: 95.6 µM; IC50 (Dihydrofolate reductase): 14 µM; GI50 [5]: 2.1 µM; LC50 [5]: > 100 µM; TGI [5]: 65.1 µM; GI50 [6]: 3.9 µM; LC50 (concentration killing 50% of cells) [6]: > 100 µM; TGI [6]: 87.3 µM |
| Cc1nc2c(c(-c3ccc(Cl)cc3)n1)CCC/C2=C\c1ccc(Cl)cc1 | < 30 | 58.5 | < 30 | 77.7 | < 30 | < 30 | < 30 | 62 | 34 | 45.6 | < 30 | < 30 | < 30 | < 30 | < 30 | < 30 | < 30 | < 30 | < 30 | < 30 | inhibition of growth at 10 µM (MDA-MB-468): < 30% |
| COc1ccc(/C=C2\CCCc3c2nc(C)nc3-c2ccc(OC)cc2)cc1 | < 30 | < 30 | < 30 | 40.5 | < 30 | < 30 | < 30 | < 30 | < 30 | < 30 | < 30 | < 30 | < 30 | < 30 | < 30 | < 30 | < 30 | < 30 | < 30 | < 30 | inhibition of growth at 10 µM (HCT-116): < 30%; inhibition of growth at 10 µM (MDA-MB-468): < 30% |
| Clc1ccc(/C=C2\CCCC3=C(c4ccc(Cl)cc4)Nc4ccccc4N=C32)cc1 | 39.4 | < 30 | 58.6 | 88.2 | < 30 | < 30 | < 30 | 82.7 | < 30 | 84.1 | < 30 | 31.9 | < 30 | < 30 | 34.3 | < 30 | 80.1 | 36.4 | 34.2 | < 30 | inhibition of growth at 10 µM (MDA-MB-468): 40%; GI50 [4]: 9.5 µM; TGI [4]: 24.3 µM; CC50 [4]: 64.2 µM; IC50 (Dihydrofolate reductase): 0.3 µM; GI50 [5]: 4.1 µM; LC50 [5]: > 100 µM; TGI [5]: 49.4 µM; GI50 [6]: 4.6 µM; LC50 (concentration killing 50% of cells) [6]: 88.1 µM; TGI [6]: 58.2 µM |
| COc1ccc(/C=C2\CCCc3c2nc(N)nc3-c2ccc(OC)cc2)cc1 | 31.4 | < 30 | < 30 | < 30 | < 30 | < 30 | < 30 | < 30 | < 30 | < 30 | < 30 | < 30 | < 30 | < 30 | < 30 | < 30 | < 30 | < 30 | < 30 | 32.1 | inhibition of growth at 10 µM (HCT-116): < 30%; IC50 (Dihydrofolate reductase): 18 µM |
| Nc1nc2c(c(-c3ccc(Br)cc3)n1)CCC/C2=C\c1ccc(Br)cc1 | < 30 | 51.5 | < 30 | 63.2 | < 30 | < 30 | < 30 | 53 | < 30 | 67.8 | < 30 | < 30 | < 30 | < 30 | < 30 | < 30 | 51.6 | < 30 | < 30 | < 30 | inhibition of growth at 10 µM (MDA-MB-468): < 30%; IC50 (Dihydrofolate reductase): 16 µM |
| Nc1nc2c(c(-c3ccc(Cl)cc3)n1)CCC/C2=C\c1ccc(Cl)cc1 | < 30 | – | 81.1 | – | < 30 | < 30 | < 30 | 97.7 | < 30 | 92.3 | < 30 | < 30 | < 30 | < 30 | 58.8 | < 30 | 81 | 41.7 | 35.1 | < 30 | inhibition of growth at 10 µM (MDA-MB-468): 37.8%; GI50 [4]: 15.4 µM; TGI [4]: 36.5 µM; CC50 [4]: 80 µM; IC50 (Dihydrofolate reductase): 17 µM; GI50 [5]: 7.8 µM; LC50 [5]: > 100 µM; TGI [5]: 61.1 µM; GI50 [6]: 23.6 µM; LC50 (concentration killing 50% of cells) [6]: 92.2 µM; TGI [6]: 70.9 µM |

Source: ChEMBL document CHEMBL3112482, “Nonclassical antifolates, part 5. Benzodiazepine analogs as a new class of DHFR inhibitors: synthesis, antitumor testing and molecular modeling study” (Eur J Med Chem, 2014)
